Measurements: ChEMBL document CHEMBL4130369, “Structure-activity relations of rosmarinic acid derivatives for the amyloid β aggregation inhibition and antioxidant properties” (Eur J Med Chem, 2017)

How the values were obtained:
[1] = Antioxidant activity assessed as inhibition of DPPH radical at 100 uM incubated for 20 mins measured for 60 mins relative to control; assay type: functional
How it was run: (§1)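 DPPH (40 μL of 1 mM stock) in EtOH; test compound added from 2 mM or 10 mM DMSO stocks at rt. Absorbance at 517 nm read continuously for 60 min. Radical trapping capacity was calculated from the 20 min reading.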

[2] = Antioxidant activity assessed as inhibition of DPPH radical at 500 uM incubated for 20 mins measured for 60 mins relative to control; assay type: functional; how it was run: as §1
[3] = target: T1, Amyloid-beta precursor protein (Homo sapiens, UniProt P05067); assay: Inhibition of QD-labeled amyloid beta (1 to 42) (unknown origin) aggregation assessed as change in fluorescence at 5.13 uM after 24 hrs by inverted fluorescence microscopic method (reference value: 6.77)
T1 sequence (P05067 whole entry): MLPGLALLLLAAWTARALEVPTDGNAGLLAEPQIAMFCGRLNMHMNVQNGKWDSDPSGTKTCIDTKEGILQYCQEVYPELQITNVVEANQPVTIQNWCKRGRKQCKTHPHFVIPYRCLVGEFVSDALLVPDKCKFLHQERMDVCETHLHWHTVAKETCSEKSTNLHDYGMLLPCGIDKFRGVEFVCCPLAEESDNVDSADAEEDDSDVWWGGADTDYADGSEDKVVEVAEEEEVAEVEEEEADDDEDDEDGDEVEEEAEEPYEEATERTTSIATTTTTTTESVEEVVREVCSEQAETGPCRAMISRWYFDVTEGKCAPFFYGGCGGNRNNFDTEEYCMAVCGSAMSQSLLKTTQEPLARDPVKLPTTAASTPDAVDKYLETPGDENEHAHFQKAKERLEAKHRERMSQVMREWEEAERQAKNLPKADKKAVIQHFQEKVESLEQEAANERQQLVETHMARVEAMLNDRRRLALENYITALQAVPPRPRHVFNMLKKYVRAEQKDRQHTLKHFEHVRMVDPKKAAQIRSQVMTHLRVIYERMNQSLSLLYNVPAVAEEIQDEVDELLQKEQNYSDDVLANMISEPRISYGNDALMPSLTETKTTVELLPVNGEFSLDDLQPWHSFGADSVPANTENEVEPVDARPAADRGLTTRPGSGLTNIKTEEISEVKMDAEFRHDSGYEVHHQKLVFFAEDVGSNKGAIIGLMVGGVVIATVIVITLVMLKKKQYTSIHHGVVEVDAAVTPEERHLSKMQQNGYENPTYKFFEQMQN
How it was run: (§2)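 Aβ(1-42) (30 μM) was co-incubated with 30 nM QD-labeled Aβ(1-42) and compound in PBS containing 5% EtOH and 3% DMSO at 37°C for 24 h. Coaggregates were imaged by inverted fluorescence microscope with a colour CCD camera. The read-out was the SD of fluorescence intensity over the central 100 × 100 pixels. Aggregation parameters came from Boltzmann fitting of SD versus time, compared with the no-inhibitor control.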

[4] = Inhibition of butter milk XOD (unknown origin) at 100 uM using xanthine as substrate after 8 mins relative to control
How it was run: (§3)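 Butter-milk xanthine oxidase in 100 mM phosphate buffer, pH 7.6, with compound added in DMSO. Reaction started with 500 μM xanthine (solution concentration) at rt and stopped after 8 min with 1N HCl. Absorbance at 290 nm was compared with enzyme-activity and blank wells to calculate % inhibition.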

[5] = target: T1, Amyloid-beta precursor protein; assay: Inhibition of QD-labeled amyloid beta (1 to 42) (unknown origin) aggregation assessed as lag time of aggregation at 5.13 uM after 24 hrs by inverted fluorescence microscopic method (reference value: 4.44 mins)
[6] = target: T1, Amyloid-beta precursor protein; assay: Inhibition of QD-labeled amyloid beta (1 to 42) (unknown origin) aggregation assessed as aggregation growth rate at 5.13 uM after 24 hrs by inverted fluorescence microscopic method (reference value: 0.533 /min)
[7] = Inhibition of butter milk XOD (unknown origin) at 10 uM using xanthine as substrate after 8 mins relative to control; how it was run: as §3
[8] = target: T1, Amyloid-beta precursor protein; assay: Inhibition of QD-labeled amyloid beta (1 to 42) (unknown origin) aggregation after 24 hrs by inverted fluorescence microscopic method
How it was run: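 Modified MSHTS: 30 μM Aβ(1-42) plus 30 nM QD-labeled Aβ(1-42) with serial compound concentrations in PBS containing 5% EtOH and 3% DMSO, 37°C, 24 h. Coaggregates were imaged by inverted fluorescence microscopy with a color CCD. SD of pixel fluorescence in the well centre (100×100 pixels) was plotted against concentration, and EC50 was fitted by global EC50-shift fitting.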

[9] = target: T1, Amyloid-beta precursor protein; assay: Inhibition of QD-labeled amyloid beta (1 to 42) (unknown origin) aggregation assessed as aggregation growth rate at 20.3 uM after 24 hrs by inverted fluorescence microscopic method (reference value: 0.533 /min)
[10] = target: T1, Amyloid-beta precursor protein; assay: Inhibition of QD-labeled amyloid beta (1 to 42) (unknown origin) aggregation assessed as lag time of aggregation at 20.3 uM after 24 hrs by inverted fluorescence microscopic method (reference value: 4.44 mins)
[11] = target: T1, Amyloid-beta precursor protein; assay: Inhibition of QD-labeled amyloid beta (1 to 42) (unknown origin) aggregation assessed as change in fluorescence at 20.3 uM after 24 hrs by inverted fluorescence microscopic method (reference value: 6.77); how it was run: as §2
[12] = Inhibition of butter milk XOD (unknown origin) at 1 uM using xanthine as substrate after 8 mins relative to control
How it was run: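 Buttermilk xanthine oxidase in 100 mM phosphate buffer pH 7.6 was mixed with compound in DMSO. The reaction was started with xanthine solution (500 μM as added) and run at rt for 8 min, then stopped with 1N HCl. Absorbance was read at 290 nm, and % inhibition was calculated against enzyme-activity and blank wells.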

Structure (SMILES) | inhibition [1] | inhibition [2] | Flu intensity [3] | inhibition [4] | TIME [5] | K [6] | inhibition [7] | EC50 [8] | K [9] | TIME [10] | Flu intensity [11] | inhibition [12]
CC1=NN(c2ccccc2)C(=O)C1 | 50 to 53% | 71 to 75% | – | – | – | – | – | – | – | – | – | –
CCCCCCOC(=O)/C=C/c1ccc(O)c(O)c1 [HEXYLCAFFEATE] | 45% | 61% | 3.68 | < 10% | 0.0183 h | 0.19 min⁻¹ | 10% | 5.13 µM | – | – | – | –
CCCCCCCCCOC(=O)/C=C/c1ccc(O)c(O)c1 | 45% | 61% | – | 40% | – | – | < 10% | 9.52 µM | – | – | – | –
O=C(/C=C/c1ccc(O)c(O)c1)O[C@H](Cc1ccc(O)c(O)c1)C(=O)O [ROSMARINIC ACID] | 47% | 66% | – | 27% | – | – | < 10% | 20.3 µM | 0.508 min⁻¹ | 0.093 h | 3.4 | –
CCCCCCCOC(=O)/C=C/c1ccc(O)c(O)c1 | 46% | 63% | – | 25% | – | – | 11% | 10.4 µM | – | – | – | –
CCCCCOC(=O)/C=C/c1ccc(O)c(O)c1 | 46% | 62% | – | > 90% | – | – | 11% | 2.58 µM | – | – | – | –
CCCOC(=O)/C=C/c1ccc(O)c(O)c1 | 46% | 63% | – | 61% | – | – | < 10% | 24.7 µM | – | – | – | –
C=CCOC(=O)/C=C/c1ccc(O)c(O)c1 | 46% | 62% | – | 22% | – | – | < 10% | 23.2 µM | – | – | – | –
O=C(CCc1ccccc1)OCCc1ccc(O)c(O)c1 | 38% | 54% | – | < 10% | – | – | < 10% | 5.93 µM | – | – | – | –
O=C(CCc1ccccc1)OCCc1ccccc1 | < 10% | < 10% | – | < 10% | – | – | < 10% | 4540 µM | – | – | – | –
COc1ccc(CCOC(=O)CCc2ccccc2)cc1OC | < 10% | < 10% | – | < 10% | – | – | < 10% | 274 µM | – | – | – | –
COc1ccc(CCOC(=O)/C=C/c2ccc(O)c(O)c2)cc1OC | 43% | 59% | – | 43% | – | – | 50% | 39.5 µM | – | – | – | –
O=C(/C=C/c1ccc(O)c(O)c1)NCCc1ccc(O)c(O)c1 | 47% | 64% | – | 30% | – | – | < 10% | 69 µM | – | – | – | –
O=C(/C=C/c1ccccc1)OCCc1ccccc1 [PHENETHYL CINNAMATE] | < 10% | < 10% | – | < 10% | – | – | < 10% | 1040 µM | – | – | – | –
O=C(/C=C/c1ccc(O)c(O)c1)OCCc1ccccc1 [CAFFEIC ACID PHENETHYL ESTER] | 35% | 51% | – | 62% | – | – | < 10% | 8.41 µM | – | – | – | –
O=C(/C=C/c1ccc(O)c(O)c1)OCCc1ccc(O)c(O)c1 | 37% | 46% | – | 80% | – | – | 26% | 20.6 µM | – | – | – | –
NC(=O)C(Cc1ccc(O)c(O)c1)OC(=O)/C=C/c1ccc(O)c(O)c1 (stereo not given) | 39% | 48% | – | 82% | – | – | 38% | 21.9 µM | – | – | – | –
O=C(/C=C/c1ccc(O)c(O)c1)OCCCCCO | 41% | 54% | – | 84% | – | – | < 10% | 80.1 µM | – | – | – | –
O=C(/C=C/c1ccccc1)OCCc1ccc(O)c(O)c1 | 40% | 56% | – | 22% | – | – | < 10% | 7.95 µM | – | – | – | –
CCCCCCC(=O)/C=C/c1ccc(O)c(O)c1 | 48% | 62% | – | 76% | – | – | 12% | 2.82 µM | – | – | – | –
CCCCOC(=O)/C=C/c1ccc(O)c(O)c1 [BUTYL CAFFEATE] | 46% | 62% | – | > 90% | – | – | < 10% | 12 µM | – | – | – | –
CCCCCNC(=O)/C=C/c1ccc(O)c(O)c1 | 40% | 53% | – | 33% | – | – | < 10% | 11.4 µM | – | – | – | –
O=C(/C=C/c1ccc(O)c(O)c1)OCCCCCCO | 42% | 55% | – | 51% | – | – | < 10% | 54.8 µM | – | – | – | –
Oc1ncnc2[nH]ncc12 | – | – | – | – | – | – | > 90% | – | – | – | – | < 10%
O=C(O)/C=C/c1ccc(O)c(O)c1 [CAFFEIC ACID] | 49% | 63% | – | < 10% | – | – | < 10% | 216 µM | – | – | – | –
COC(=O)/C=C/c1ccc(O)c(O)c1 [METHYLCAFFEATE] | 48% | 64% | – | 65% | – | – | < 10% | 67.7 µM | – | – | – | –
O=C(CCc1ccc(O)c(O)c1)OCCc1ccc(O)c(O)c1 | 37% | 49% | – | 21% | – | – | < 10% | 14.9 µM | – | – | – | –
